From ChEMBL document CHEMBL2412955, “Synthesis and antibacterial activities of N-substituted-glycinyl 1H-1,2,3-triazolyl oxazolidinones” (2013) come the findings set out here.

Values after ≈ are worked out from the molar mass of the structure shown.

Holding throughout (format): functional
In one test the test system is Streptococcus pneumoniae. In words: Antibacterial activity against penicillin-resistant Streptococcus pneumoniae after 18 hrs by NCCLS agar dilution method. The method, boiled down:
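Agar dilution was run on Mueller-Hinton agar supplemented with 5% sheep blood, with drug dilutions from 0.12 to 64 µg/ml. Test compounds were dissolved in 80% DMSO in water. Final inoculum was 10^7 CFU/ml, incubated at 35 °C for 18 h. MIC was the lowest concentration preventing visible growth.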
A general note: In agar dilution the substance is mixed into plates at graded concentrations.

In test [1] the test system is Staphylococcus aureus. In words: Antibacterial activity against methicillin-susceptible Staphylococcus aureus after 18 hrs by NCCLS agar dilution method. The method, boiled down: (§1)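 Clinical isolates were tested by agar dilution on Mueller-Hinton agar with drug dilutions from 0.12 to 64 µg/ml. Test compounds were dissolved in 80% DMSO in water. Final inoculum was 10^7 CFU/ml, incubated at 35 °C for 18 h. MIC was the lowest concentration inhibiting visible growth.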

In test [2] the test system is Enterococcus. Description: Antibacterial activity against vancomycin-resistant Enterococcus after 18 hrs by NCCLS agar dilution method. The method, boiled down:
as §1

In the next test the test system is Haemophilus influenzae. In words: Antibacterial activity against Haemophilus influenzae ATCC 49247 after 18 hrs by NCCLS agar dilution method. Particulars: ATCC 49247, 18 h. Put shortly:
(§2)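 NCCLS agar dilution on Mueller-Hinton agar with 5% sheep blood added to support growth. Drug dilutions 0.12–64 µg/ml. Test agents in 80% DMSO in water, linezolid in 40% water in ethanol. Final inoculum 10^7 CFU/ml, 18 h at 35 °C. MIC read as the lowest concentration with no visible growth.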

In test [3] the test system is Moraxella catarrhalis. Description: Antibacterial activity against Moraxella catarrhalis clinical isolate 1 after 18 hrs by NCCLS agar dilution method. The following applies: clinical isolate 1, 18 h. The method, boiled down: as §2
The test system of test [4] is Moraxella catarrhalis. In words: Ratio of linezolid MIC to compound MIC for Moraxella catarrhalis ATCC 8176.
For test [5], the system named is Staphylococcus aureus. Description: Antibacterial activity against Staphylococcus aureus ATCC 25923 after 18 hrs by […] in presence of human plasma. The following applies: ATCC 25923, Plasma. Put shortly:
(§3)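 To gauge plasma protein binding and/or plasma instability, MIC was determined in Mueller-Hinton broth containing 50% human plasma. Linezolid served as a reference agent. Ratio compares this MIC with the MIC obtained without plasma.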

In test [6] the test system is Moraxella catarrhalis. Description: Antibacterial activity against Moraxella catarrhalis clinical isolate 36 after 18 hrs by NCCLS agar dilution method. Particulars: clinical isolate 36, 18 h. Put shortly:
as §2

Test [7] deals with Moraxella catarrhalis. In words: Antibacterial activity against Moraxella catarrhalis ATCC 8176 after 18 hrs by NCCLS agar dilution method. The following applies: ATCC 8176, 18 h. The method, boiled down: as §2
For test [8], the system named is Moraxella catarrhalis. In words: Antibacterial activity against Moraxella catarrhalis clinical isolate 138 after 18 hrs by NCCLS agar dilution method. The following applies: clinical isolate 138, 18 h. Put shortly: as §2
In test [9] the test system is Staphylococcus aureus. Description: Ratio of MIC for Staphylococcus aureus ATCC 25923 to MIC for Staphylococcus aureus ATCC 25923 in presence of human plasma. Put shortly: as §3
Test [10] has as its system Staphylococcus. Description: Antibacterial activity against methicillin-susceptible coagulase-negative Staphylococcus after 18 hrs by NCCLS agar dilution method. The method, boiled down: as §1
The subject of test [11] is Moraxella catarrhalis. In words: Antibacterial activity against Moraxella catarrhalis clinical isolate 125 after 18 hrs by NCCLS agar dilution method. The following applies: clinical isolate 125, 18 h. Put shortly:
as §2

Test [12] concerns Moraxella catarrhalis. In words: Antibacterial activity against Moraxella catarrhalis clinical isolate 112 after 18 hrs by NCCLS agar dilution method. Particulars: clinical isolate 112, 18 h. Put shortly:
as §2

For test [13], the system named is Staphylococcus. In words: Antibacterial activity against methicillin-resistant coagulase-negative Staphylococcus after 18 hrs by NCCLS agar dilution method. The method, boiled down:
as §1

Test [14] concerns Moraxella catarrhalis. Description: Antibacterial activity against Moraxella catarrhalis clinical isolate 3447 after 18 hrs by NCCLS agar dilution method. Particulars: clinical isolate 3447, 18 h. Put shortly:
as §2

In test [15] the test system is Enterococcus. Description: Antibacterial activity against vancomycin-susceptible Enterococcus after 18 hrs by NCCLS agar dilution method. Put shortly: as §1
In test [16] the test system is Moraxella catarrhalis. Description: Antibacterial activity against Moraxella catarrhalis clinical isolate 255 after 18 hrs by NCCLS agar dilution method. The following applies: clinical isolate 255, 18 h. The method, boiled down: as §2
Test [17] has as its system Moraxella catarrhalis. In words: Antibacterial activity against Moraxella catarrhalis clinical isolate 2824 after 18 hrs by NCCLS agar dilution method. Particulars: clinical isolate 2824, 18 h. The method, boiled down: as §2
The next test has as its system Escherichia coli. Description: Antibacterial activity against Escherichia coli ATCC 25922 after 18 hrs by NCCLS agar dilution method. The following applies: ATCC 25922, 18 h. Put shortly: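 Agar dilution per NCCLS on Mueller-Hinton agar, drug dilutions 0.12–64 µg/ml. Linezolid dissolved in 40% water in ethanol, vancomycin in water, test agents in 80% DMSO in water. Inoculum 10^7 CFU/ml (final), incubated 35 °C for 18 h. MIC is the lowest concentration preventing visible growth.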

Test [18] deals with Staphylococcus aureus. Description: Antibacterial activity against Staphylococcus aureus ATCC 25923 after 18 hrs by NCCLS agar dilution method. The following applies: ATCC 25923, 18 h. Put shortly: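 Plain Mueller-Hinton agar, agar dilution per NCCLS, concentrations 0.12–64 µg/ml. Test agents in 80% DMSO in water, linezolid in 40% water in ethanol, vancomycin in water. Final inoculum 10^7 CFU/ml, 35 °C for 18 h. MIC = lowest concentration inhibiting visible growth.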

Test [19] relates to Staphylococcus aureus. Description: Antibacterial activity against methicillin-resistant Staphylococcus aureus after 18 hrs by NCCLS agar dilution method. Put shortly:
as §1

As to `O=C(NCC(=O)N1CCN(c2ccc(N3C[C@H](Cn4ccnn4)OC3=O)cc2F)CC1)c1cc([N+](=O)[O-])cc([N+](=O)[O-])c1`, the MIC is 0.25 µg/mL (≈ 0.418 µM) against Streptococcus pneumoniae; 0.5 µg/mL (≈ 0.837 µM) against Staphylococcus aureus [1]; 1 µg/mL (≈ 1.67 µM) against Enterococcus [2]; 16 µg/mL (≈ 26.8 µM) against Haemophilus influenzae; 0.25 µg/mL (≈ 0.418 µM) in the test with Moraxella catarrhalis [3]; 16 µg/mL in the test with Staphylococcus aureus [5]. In addition, the MIC against Moraxella catarrhalis [6] stood at 0.25 µg/mL (≈ 0.418 µM); against Moraxella catarrhalis [7] it was 0.5 µg/mL (≈ 0.837 µM); in the test with Moraxella catarrhalis [8] it was 0.25 µg/mL (≈ 0.418 µM); in the test with Staphylococcus [10], 0.5 µg/mL (≈ 0.837 µM); with Moraxella catarrhalis [11] it was 0.25 µg/mL (≈ 0.418 µM); in the test on Moraxella catarrhalis [12], 0.25 µg/mL (≈ 0.418 µM). Also, the MIC was 0.5 µg/mL (≈ 0.837 µM) against Staphylococcus [13]; 0.25 µg/mL (≈ 0.418 µM) with Moraxella catarrhalis [14]; 0.5 µg/mL (≈ 0.837 µM) with Enterococcus [15]; 0.25 µg/mL (≈ 0.418 µM) against Moraxella catarrhalis [16]; 0.25 µg/mL (≈ 0.418 µM) against Moraxella catarrhalis [17]; > 64 µg/mL in the test on Escherichia coli. The MIC against Staphylococcus aureus [18] came out at 1 µg/mL (≈ 1.67 µM); with Staphylococcus aureus [19], 0.5 µg/mL (≈ 0.837 µM). Also, the Ratio in the test on Moraxella catarrhalis [4] and in the test with Staphylococcus aureus [9] was 16 each time.

For `Cc1cn(C[C@H]2CN(c3ccc(N4CCN(C(=O)CNC(=O)c5ccccc5)CC4)c(F)c3)C(=O)O2)nn1`, the MIC in the test with Streptococcus pneumoniae was 2 µg/mL (≈ 3.83 µM); against Staphylococcus aureus [1], 0.5 µg/mL (≈ 0.959 µM); against Enterococcus [2] it was 0.5 µg/mL (≈ 0.959 µM); with Haemophilus influenzae, 32 µg/mL (≈ 61.4 µM); in the test on Moraxella catarrhalis [3], 4 µg/mL (≈ 7.67 µM); in the test on Staphylococcus aureus [5], 16 µg/mL. Further, the MIC with Moraxella catarrhalis [6] stood at 4 µg/mL (≈ 7.67 µM); in the test on Moraxella catarrhalis [7] it was 8 µg/mL (≈ 15.3 µM); in the test with Moraxella catarrhalis [8], 4 µg/mL (≈ 7.67 µM); with Staphylococcus [10], 0.5 µg/mL (≈ 0.959 µM); against Moraxella catarrhalis [11], 4 µg/mL (≈ 7.67 µM); in the test with Moraxella catarrhalis [12], 4 µg/mL (≈ 7.67 µM). For the same compound, the MIC against Staphylococcus [13] is 0.5 µg/mL (≈ 0.959 µM); against Moraxella catarrhalis [14], 4 µg/mL (≈ 7.67 µM); against Enterococcus [15], 0.5 µg/mL (≈ 0.959 µM); against Moraxella catarrhalis [16], 4 µg/mL (≈ 7.67 µM); with Moraxella catarrhalis [17], 4 µg/mL (≈ 7.67 µM); against Escherichia coli it was > 64 µg/mL. Further, the MIC in the test with Staphylococcus aureus [18] is 1 µg/mL (≈ 1.92 µM); against Staphylococcus aureus [19], 0.5 µg/mL (≈ 0.959 µM).

Consider `O=C(NCC(=O)N1CCN(c2ccc(N3C[C@H](Cn4ccnn4)OC3=O)cc2F)CC1)c1cccnc1`, for which the MIC in the test on Streptococcus pneumoniae amounted to 0.25 µg/mL (≈ 0.492 µM); in the test on Staphylococcus aureus [1], 1 µg/mL (≈ 1.97 µM); in the test on Enterococcus [2], 2 µg/mL (≈ 3.93 µM); with Haemophilus influenzae, 8 µg/mL (≈ 15.7 µM); in the test on Moraxella catarrhalis [3], 8 µg/mL (≈ 15.7 µM); in the test with Staphylococcus aureus [5], 8 µg/mL. The MIC with Moraxella catarrhalis [6] came to 8 µg/mL (≈ 15.7 µM); in the test on Moraxella catarrhalis [7] it was 8 µg/mL (≈ 15.7 µM); in the test with Moraxella catarrhalis [8], 8 µg/mL (≈ 15.7 µM); in the test with Staphylococcus [10] it was 1 µg/mL (≈ 1.97 µM); with Moraxella catarrhalis [11] it was 8 µg/mL (≈ 15.7 µM); with Moraxella catarrhalis [12] it was 8 µg/mL (≈ 15.7 µM). The MIC against Staphylococcus [13] was 1 µg/mL (≈ 1.97 µM); in the test with Moraxella catarrhalis [14] it was 8 µg/mL (≈ 15.7 µM); against Enterococcus [15], 2 µg/mL (≈ 3.93 µM); in the test on Moraxella catarrhalis [16], 8 µg/mL (≈ 15.7 µM); in the test with Moraxella catarrhalis [17], 8 µg/mL (≈ 15.7 µM); against Escherichia coli, > 64 µg/mL. Moreover, the MIC is 2 µg/mL (≈ 3.93 µM) against Staphylococcus aureus [18] and 1 µg/mL (≈ 1.97 µM) with Staphylococcus aureus [19].

Take `Cc1cn(C[C@H]2CN(c3ccc(N4CCN(C(=O)CNC(=O)c5cccs5)CC4)c(F)c3)C(=O)O2)nn1`: the MIC in the test with Streptococcus pneumoniae is 0.5 µg/mL (≈ 0.948 µM); with Staphylococcus aureus [1], 1 µg/mL (≈ 1.9 µM); in the test on Enterococcus [2], 1 µg/mL (≈ 1.9 µM); against Haemophilus influenzae it was 16 µg/mL (≈ 30.3 µM); against Moraxella catarrhalis [3], ≥ 8 µg/mL; with Staphylococcus aureus [5], 8 µg/mL. In addition, the MIC against Moraxella catarrhalis [6] came to 8 µg/mL (≈ 15.2 µM); against Moraxella catarrhalis [7] it was 8 µg/mL (≈ 15.2 µM); with Moraxella catarrhalis [8], 8 µg/mL (≈ 15.2 µM); against Staphylococcus [10], 1 µg/mL (≈ 1.9 µM); against Moraxella catarrhalis [11] it was 8 µg/mL (≈ 15.2 µM); in the test with Moraxella catarrhalis [12] it was 8 µg/mL (≈ 15.2 µM). The MIC with Staphylococcus [13] was 1 µg/mL (≈ 1.9 µM); against Moraxella catarrhalis [14], ≥ 8 µg/mL; in the test with Enterococcus [15], 1 µg/mL (≈ 1.9 µM); against Moraxella catarrhalis [16], 8 µg/mL (≈ 15.2 µM); against Moraxella catarrhalis [17], 8 µg/mL (≈ 15.2 µM); in the test with Escherichia coli, > 64 µg/mL. Further, the MIC against Staphylococcus aureus [18] was determined as 2 µg/mL (≈ 3.79 µM); with Staphylococcus aureus [19] it was 1 µg/mL (≈ 1.9 µM).
